Screens: PubChem BioAssay, Broad Institute
Only a selection was taken, and hits are over-represented in it overall.
IDH1 R132H inh – blocks human IDH1 R132H reductase activity. hit rate 0.18% among 70,000. O75874. AID 624101. diaphorase/resazurin fluorescence, 60 min. inhibition, % at 10 µM; in the data active = inhibition above about 34%; inconclusive = no clear call, values can overlap the other calls; inactive = below about 11%;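 note: 0% = DMSO and 100% = no enzyme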
Target sequence (O75874 whole entry R132H): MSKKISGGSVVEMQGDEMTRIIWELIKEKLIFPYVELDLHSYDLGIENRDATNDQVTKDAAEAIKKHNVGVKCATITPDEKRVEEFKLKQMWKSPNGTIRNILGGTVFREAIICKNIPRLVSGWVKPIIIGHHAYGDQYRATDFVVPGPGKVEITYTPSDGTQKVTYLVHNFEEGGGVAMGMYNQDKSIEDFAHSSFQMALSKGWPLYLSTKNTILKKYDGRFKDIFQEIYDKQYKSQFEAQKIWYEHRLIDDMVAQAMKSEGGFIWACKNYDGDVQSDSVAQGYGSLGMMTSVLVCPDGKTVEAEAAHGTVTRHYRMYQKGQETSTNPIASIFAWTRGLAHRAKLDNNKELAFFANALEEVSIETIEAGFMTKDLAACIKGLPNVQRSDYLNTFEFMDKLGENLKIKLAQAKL
T cruzi growth-1 – blocks T. cruzi growth in NIH3T3 culture. inhibition, % at 8.34 µM. hit rate 5.9% among 77,000. T. cruzi beta-gal in NIH3T3, GalScreen luminescence, 90 h;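 active = mean inhibition above about 93%, with at least 55% of replicates each passing it, limit read from the data, passing the limit was not always enough; inconclusive = only one of those two conditions holds; inactive = neither condition holds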
KDM4C inh – KDM4C (human) demethylase inhibition; inhibition, % at 12.5 µM; Q9H3R0; AID 720574; GST-KDM4C 2-372, H3K9me3 peptide, LANCE TR-FRET; hit rate 0.15% among 96,000;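 active = mean replicate inhibition above about 25%, with at least 55% of replicates also reaching it, limit read from the data, passing the limit was not always enough; inconclusive = only one of those two conditions met; inactive = neither condition met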
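System: N-terminal GST-fused human GASC-1 (KDM4C) fragment, residues 2-372; amount: enzyme final amount 10 nM; incubation: reaction 30 min RT, detection step 1 h RT; medium: HEPES buffer, pH 7.5, plus ascorbate; technique: LANCE TR-FRET, Eu antibody, ULight-streptavidin, EDTA, ex 340 nm, em 618/671 nm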
T cruzi growth-2 – Trypanosoma cruzi proliferation inhibition | hit rate 72% among 5,600 | shares compounds with T cruzi growth-1 | T. cruzi beta-gal in NIH3T3, GalScreen luminescence, 90 h | AID 651739 | inhibition, % at 8.35 µM;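 active = mean replicate inhibition above about 95% and at least 55% of replicates individually reaching it, limit read from the data; inconclusive = only one of the two criteria is met; inactive = neither criterion is met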
T cruzi growth-3 – Trypanosoma cruzi proliferation inhibition. shares compounds with T cruzi growth-1. T. cruzi beta-gal in NIH3T3, GalScreen luminescence, 90 h. inhibition, % at 2.09 µM. hit rate 21% among 5,600;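 active = mean inhibition above about 95%, with at least 55% of replicates also reaching it, limit read from the data; inconclusive = meets just one of the two conditions; inactive = meets neither condition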;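 note: plate controls were neutral control median for no effect and positive control median for full effect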
3T3 cytotox – kills mouse NIH/3T3 fibroblasts; shares compounds with T cruzi growth-1; NIH/3T3 viability, CellTiter-Glo ATP luminescence, 90 h; cytotoxicity (signal decrease), % at 8.35 µM; hit rate 14% among 5,600; AID 651742;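 active = mean signal decrease across replicates above about 35% based on untreated-well scatter, with enough replicates individually passing, limit read from the data; inconclusive = no rule stated though some were filed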;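 note: 0% = median of neutral control wells and 100% = median of positive control wells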
NIH3T3 tox 2 – cytotoxicity in mouse NIH/3T3 fibroblasts. NIH/3T3 viability, CellTiter-Glo ATP luminescence, 90 h. AID 651744. hit rate 56% among 5,600. shares compounds with T cruzi growth-1. inhibition, % at 24.9 µM;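 active = mean loss of cell viability signal at or above a set limit, and enough replicates individually reaching it; inconclusive = meets only the mean limit or only the replicate share; inactive = meets neither condition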;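 note: 0% = median of neutral control wells and 100% = median of positive control wells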
Active calls of the source: *; ? = inconclusive; . = not tested or not shown.

SMILES	IDH1 R132H inh	T cruzi growth-1	KDM4C inh	T cruzi growth-2	T cruzi growth-3	3T3 cytotox	NIH3T3 tox 2
O=C(Nc1cccc(F)c1)N1CCCCN2[C@H](CO)[C@@H](c3ccc(-c4ccccc4F)cc3)[C@H]2C1	.	108*	0	89	107*	75*	105*
C[C@H](CO)N1C[C@H](C)[C@H](CN(C)C(=O)C2CC2)Oc2cc(-c3ccccc3F)ccc2S1(=O)=O	-1	109*	-1	70	16	15	64*
CCCCc1ccc(-c2csc(NC(=O)c3ccccc3[N+](=O)[O-])c2C(N)=O)cc1	0	.	.	.	.	.	.
O=C(C1CC1)N1CCCCN2[C@H](C1)[C@H](c1ccc(-c3ccncc3)cc1)[C@@H]2CO	.	-8	.	.	.	.	.
COc1ccc(C#Cc2ccc([C@@H]3[C@H]4CN(Cc5ccccc5F)CCCCN4[C@H]3CO)cc2)cc1	.	54	-2	.	.	.	.
C[C@@H]1CN([C@@H](C)CO)S(=O)(=O)c2ccc(-c3ccc(F)cc3)cc2O[C@H]1CN(C)C(=O)C1CCCCC1	.	105*	-3	101*	73	52*	47*
Cc1ccc(Oc2ccc(NC(=O)CN3C(=O)C4C5C=CC(C6CC56)C4C3=O)cc2)cc1 (stereo not given)	1	.	.	.	.	.	.
CN(C)C(=O)c1ccc(-c2ccc([C@H]3[C@@H](CO)N4CCCCN(CCC(F)(F)F)C[C@H]34)cc2)cc1	.	101*	0	100*	89	-9	-5
CNC[C@@H]1Oc2cc(C#Cc3ccncc3)ccc2S(=O)(=O)N([C@@H](C)CO)C[C@@H]1C	10	.	5	.	.	.	.
C[C@H]1CN([C@@H](C)CO)S(=O)(=O)c2ccc(C3=CCCC3)cc2O[C@H]1CN(C)Cc1ccncc1	1	105*	4	102*	92	19	31*
C[C@H]1CN([C@@H](C)CO)C(=O)c2cc(C#Cc3ccncc3)cnc2O[C@H]1CN(C)S(=O)(=O)c1ccccc1F	.	35	5	.	.	.	.
COc1ccc(Cl)cc1N(CC(=O)Nc1ccc(C(F)(F)F)cc1)S(C)(=O)=O	0	.	.	.	.	.	.
O=C(N/N=C/c1ccc(F)c(Oc2ccccc2)c1)c1ccccc1O	0	.	.	.	.	.	.
C[C@@H]1CCCCO[C@H](CN(C)C(=O)Nc2ccc(F)cc2)[C@H](C)CN([C@@H](C)CO)C(=O)c2cc(NC(=O)Nc3ccccc3)ccc2O1	.	92	0	.	.	.	.
C[C@@H]1CCCCO[C@@H](CN(C)C(=O)CCC(F)(F)F)[C@H](C)CN([C@@H](C)CO)C(=O)c2cc(N(C)C)ccc2O1	-4	?	6	50	64	-29	-18
CS(=O)(=O)N1CCCCN2[C@H](CO)[C@@H](c3ccc(C#Cc4ccccn4)cc3)[C@@H]2C1	.	82	0	.	.	.	.
C[C@H]1CN([C@@H](C)CO)S(=O)(=O)c2ccc(/C=C/c3ccccc3)cc2O[C@@H]1CN(C)C(=O)Nc1cccc(F)c1	2	125*	1	95*	100*	?	47*
O=C(C[C@H]1CC[C@@H]2[C@H](COC[C@H](O)CN2CCc2ccccc2)O1)NCc1ccc(Oc2ccccc2)cc1	.	103*	1	102*	95	0	107*
OC[C@@H]1[C@H](c2ccc(-c3ccc(F)cc3)cc2)[C@@H]2CN(CCC(F)(F)F)CCCCN12	.	?	-1	105*	95	40*	105*
C[C@H](NC(=O)C[C@H]1CC[C@H]2[C@@H](COC[C@@H](O)CN2Cc2ccc(C(F)(F)F)cc2)O1)c1ccccc1	.	73	-1	.	.	.	.
N#C[C@@H]1[C@H](c2ccc(C3=CCCCC3)cc2)[C@H](CO)N1C(=O)NC1CCCCC1	.	107*	0	104*	70	30	44*
C[C@H]1CN([C@@H](C)CO)C(=O)c2cc(-c3cccnc3)cnc2O[C@@H]1CN(C)Cc1ccc(Oc2ccccc2)cc1	-1	?	0	107*	78	12	104*
CN1c2ccc(-c3cccc(C#N)c3)cc2[C@@H]2[C@@H](CCN2S(=O)(=O)c2ccccc2)[C@@H]1CO	.	116*	-4	99*	85	51*	14
C/C=C/c1ccc([C@@H]2[C@H](CO)N(Cc3ccccn3)[C@H]2CNC(C)=O)cc1	.	98*	3	-17	-13	0	9
CCCC#Cc1ccc([C@@H]2[C@@H](CO)N3CCCCN(S(C)(=O)=O)C[C@H]23)cc1	.	11	0	.	.	.	.
SMILES	IDH1 R132H inh	T cruzi growth-1	KDM4C inh	T cruzi growth-2	T cruzi growth-3	3T3 cytotox	NIH3T3 tox 2
CCn1c(SCC(=O)Nc2sc3c(c2C#N)CCCC3)nnc1-c1cccc(Cl)c1	0	.	.	.	.	.	.
CC(C)(C)C1CCc2c(sc(NC(=O)COc3ccc(Cl)cc3)c2C(N)=O)C1 (stereo not given)	0	.	.	.	.	.	.
C[C@@H]1CCCCO[C@H](CN(C)C(=O)Nc2ccc(C(F)(F)F)cc2)[C@@H](C)CN([C@H](C)CO)C(=O)c2cc(NS(=O)(=O)c3ccccc3)ccc2O1	-4	82	0	.	.	.	.
Cc1nnc(SCC(=O)Nc2ccccc2C(F)(F)F)n1-c1ccc(Cl)cc1	0	.	.	.	.	.	.
Cc1ccc(-c2nnc(SCC(=O)Nc3ccccc3C(C)(C)C)n2C)cc1	0	.	.	.	.	.	.
CCNC(=O)C[C@H]1CC[C@@H]2[C@H](COC[C@H](O)CN2C(=O)C2CC2)O1	.	-2	1	.	.	.	.
Cc1cccc(-c2ccc([C@H]3[C@H]4CN(S(=O)(=O)c5cccc(C)c5)CCCCN4[C@H]3CO)cc2)c1	.	64	0	.	.	.	.
C[C@@H]1CCCCO[C@H](CN(C)Cc2ccccc2)[C@H](C)CN([C@@H](C)CO)C(=O)c2cc(NC(=O)c3ccncc3)ccc2O1	.	84	0	.	.	.	.
COC(=O)CCCCCCC(=O)N/N=C/c1c(CO)cnc(C)c1O	0	.	.	.	.	.	.
COCC(=O)N1CC[C@@H]2[C@H]1c1cc(-c3cccc(OC)c3)ccc1N(C)[C@@H]2CO	.	117*	5	107*	84	2	-5
C[C@H]1CN([C@@H](C)CO)C(=O)c2cc(C3=CCCC3)cnc2O[C@@H]1CN(C)C(=O)Nc1ccc(C(F)(F)F)cc1	.	82	-2	.	.	.	.
